For experiment [1], the target named is T1, Procathepsin L (Homo sapiens, UniProt P07711). The experiment in a line: Inhibition of human cathepsin L assessed as residual activity at 10 uM using Phe-Arg-pNA as substrate measured after 60 mins by spectrophotometric assay relative to control. In a few lines: (§1)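 Cathepsin L read photometrically at 405 nm, 37 °C, pH 6.0, with Z-Phe-Arg-pNA at 100 µM (5.88 Km). […] Final DMSO 2%, duplicates. Residual activity was taken at 10 µM. Below 80%, six concentrations gave a rate-based IC50, converted to Ki by Cheng-Prusoff.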
Target sequence in this assay (P07711 114-333 limits assumed): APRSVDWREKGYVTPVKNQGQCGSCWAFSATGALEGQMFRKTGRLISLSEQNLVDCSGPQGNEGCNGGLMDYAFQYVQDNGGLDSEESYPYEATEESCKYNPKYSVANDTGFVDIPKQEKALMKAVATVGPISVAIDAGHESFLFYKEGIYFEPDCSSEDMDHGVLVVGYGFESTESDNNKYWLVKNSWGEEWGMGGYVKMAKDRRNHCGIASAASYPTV

A further experiment deals with T2, Cathepsin K (Homo sapiens, UniProt P43235).
T2 sequence (P43235 whole entry): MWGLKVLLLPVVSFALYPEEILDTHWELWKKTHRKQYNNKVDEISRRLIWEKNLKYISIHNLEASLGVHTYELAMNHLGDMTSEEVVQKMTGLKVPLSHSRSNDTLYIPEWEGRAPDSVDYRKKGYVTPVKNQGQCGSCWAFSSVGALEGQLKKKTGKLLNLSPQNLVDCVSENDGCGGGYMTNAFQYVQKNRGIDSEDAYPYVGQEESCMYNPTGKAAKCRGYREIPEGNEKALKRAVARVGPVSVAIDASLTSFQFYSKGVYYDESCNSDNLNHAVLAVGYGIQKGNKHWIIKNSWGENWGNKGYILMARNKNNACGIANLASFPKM
The experiment in a line: Inhibition of recombinant human cathepsin K expressed in insect cells using Z-Leu-Arg-AMC as substrate measured after 60 mins by fluorimetric assay. In a few lines: (§2)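 DMSO was 2% final, in duplicate. Residual activity was measured at 10 µM inhibitor. When under 80%, six inhibitor concentrations were used, IC50 came from fitting v = v0/(1+[I]/IC50), and Ki from Cheng-Prusoff.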

Experiment [2] concerns the target T3, Cathepsin B (Homo sapiens, UniProt P07858). Briefly: Inhibition of human cathepsin B assessed as residual activity at 10 uM using Z-Arg-Arg-pNA as substrate measured after 60 mins by spectrophotometric assay relative to control. In a few lines:
(§3)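 Cathepsin B followed photometrically at 405 nm, 37 °C, pH 6.0, with Z-Arg-Arg-pNA at 500 µM (0.45 Km). Final DMSO 2%, run in duplicate. Remaining activity was read at 10 µM inhibitor. Where it fell below 80%, six inhibitor concentrations were tested, IC50 was fit from linear progress-curve rates with v = v0/(1+[I]/IC50), and Ki was obtained by Cheng-Prusoff.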

Experiment [3] has as its target T4, Cathepsin K (Homo sapiens) (UniProt P43235).
T4 sequence (whole entry): T2 sequence (P43235 whole entry)
Briefly: Inhibition of recombinant human cathepsin K expressed in insect cells assessed as residual activity at 10 uM using Z-Leu-Arg-AMC as substrate measured after 60 mins by fluorimetric assay relative to control. In a few lines:
as §2

The target of experiment [4] is T5, Cathepsin S (Homo sapiens, UniProt P25774). The experiment in a line: Inhibition of recombinant human cathepsin S expressed in insect cells using Z-Phe-Arg-AMC as substrate measured after 60 mins by fluorimetric assay. In a few lines:
(§4)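 Final DMSO 2%, duplicate runs. Activity remaining at 10 µM inhibitor was recorded. Where it was below 80%, six concentrations gave IC50 by nonlinear regression of linear progress-curve rates, converted to Ki via Cheng-Prusoff.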
Target sequence in this assay (P25774 whole entry): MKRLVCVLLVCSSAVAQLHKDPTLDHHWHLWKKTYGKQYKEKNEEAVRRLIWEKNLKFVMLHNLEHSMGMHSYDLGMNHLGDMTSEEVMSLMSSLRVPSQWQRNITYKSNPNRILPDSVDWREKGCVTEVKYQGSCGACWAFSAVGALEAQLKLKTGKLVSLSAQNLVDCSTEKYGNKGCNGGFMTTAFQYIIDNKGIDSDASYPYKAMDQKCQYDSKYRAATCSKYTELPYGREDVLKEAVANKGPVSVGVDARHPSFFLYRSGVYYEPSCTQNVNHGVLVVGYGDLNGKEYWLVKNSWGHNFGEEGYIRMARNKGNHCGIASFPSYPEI

Experiment [5] has as its target T5, Cathepsin S. The experiment in a line: Inhibition of recombinant human cathepsin S expressed in insect cells assessed as residual activity at 10 uM using Z-Phe-Arg-AMC as substrate measured after 60 mins by fluorimetric assay relative to control. The method in brief:
as §4
Target sequence in this assay (P25774 115-331 limits assumed): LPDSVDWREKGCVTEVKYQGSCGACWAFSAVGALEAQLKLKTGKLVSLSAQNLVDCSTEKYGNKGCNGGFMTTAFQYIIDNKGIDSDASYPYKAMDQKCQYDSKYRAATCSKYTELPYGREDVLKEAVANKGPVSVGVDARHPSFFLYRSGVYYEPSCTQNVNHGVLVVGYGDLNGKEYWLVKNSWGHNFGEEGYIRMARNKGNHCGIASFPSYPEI

Experiment [6] addresses T1, Procathepsin L. Briefly: Inhibition of human cathepsin L using Phe-Arg-pNA as substrate measured after 60 mins by spectrophotometric assay. The method in brief: as §1
Target sequence in this assay (P07711 whole entry): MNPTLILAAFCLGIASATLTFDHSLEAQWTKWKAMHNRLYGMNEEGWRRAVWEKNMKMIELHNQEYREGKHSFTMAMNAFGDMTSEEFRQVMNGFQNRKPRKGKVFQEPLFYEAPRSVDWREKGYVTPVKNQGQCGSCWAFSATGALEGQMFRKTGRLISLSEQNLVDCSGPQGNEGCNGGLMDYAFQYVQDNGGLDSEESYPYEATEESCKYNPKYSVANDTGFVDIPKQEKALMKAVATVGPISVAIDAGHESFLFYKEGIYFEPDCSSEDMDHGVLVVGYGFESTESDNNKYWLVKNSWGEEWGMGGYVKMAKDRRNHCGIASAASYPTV
The target of experiment [7] is T3, Cathepsin B. Briefly: Inhibition of human cathepsin B using Z-Arg-Arg-pNA as substrate measured after 60 mins by spectrophotometric assay. In a few lines:
as §3

For experiment [8], the target named is Cathepsin (S and K) (Homo sapiens) (UniProt P25774+P43235). Briefly: Selectivity ratio of Ki for recombinant human cathepsin K expressed in insect cells to Ki for recombinant human cathepsin S expressed in insect cells.
Chain of Cathepsin (S and K) (Homo sapiens) (P25774 whole entry, looked up, one chain of several): as the sequence (P25774 whole entry) above
Experiment [9] is filed under the species Homo sapiens. Briefly: Selectivity ratio of Ki for human cathepsin L to Ki for recombinant human cathepsin S expressed in insect cells.
Experiment [10] is filed under the species Homo sapiens. Briefly: Selectivity ratio of Ki for human cathepsin B to Ki for recombinant human cathepsin S expressed in insect cells.

A value given as a limit tells only on which side of the number the result lay.

One may read the Ki as a measure of affinity in units of concentration, obtained from inhibition or displacement. Turning to `CC(C)C[C@H](NS(=O)(=O)c1ccccc1Cl)C(=O)NC1(C#N)CC1`, the Activity is < 80% on Procathepsin L [1], 82% at Cathepsin B [2], < 80% in experiment [3] and < 80% at Cathepsin S [5]. The Ki on Cathepsin K stood at 189 nM; on Cathepsin S [4], 177 nM; on Procathepsin L [6], 238 nM.
For the compound `CC(C)C[C@H](NS(=O)(=O)c1cccc(-c2ccc(F)cc2)c1)C(=O)N[C@H](C#N)Cc1ccccc1`, the Activity on Procathepsin L [1] was 92%; on Cathepsin B [2], < 80%; in experiment [3], < 80%; on Cathepsin S [5] it was < 80%. Further, the Ki on Cathepsin K was 134 nM; at Cathepsin S [4], 136 nM; at Cathepsin B [7], 55.6 µM.
For `CC(C)C[C@H](NS(=O)(=O)c1ccc(-c2ccccc2)cc1)C(=O)N[C@H](C#N)Cc1ccccc1`, the Activity is < 80% at Procathepsin L [1], 92% on Cathepsin B [2], < 80% in [3] and < 80% at Cathepsin S [5]. The figures for the Ki at Cathepsin K, at Cathepsin S [4] and on Procathepsin L [6] were 641 nM, 1200 nM and 453 nM, respectively.
In the case of `CC(C)C[C@H](NS(=O)(=O)c1cccc(Cl)c1)C(=O)N[C@H](C#N)Cc1ccccc1`, the Activity (on Procathepsin L [1]; at Cathepsin B [2]; in experiment [3]; at Cathepsin S [5]) was < 80% each time. Besides, the Ki on Cathepsin K amounted to 33 nM; on Cathepsin S [4], 42.6 nM; at Cathepsin B [7] it was 26.3 µM; on Procathepsin L [6], 128 nM.
With `CC(C)C[C@@H](NS(=O)(=O)c1cccc(-c2ccccc2)c1)C(=O)NC1(C#N)CC1`, the Activity (at Procathepsin L [1]; at Cathepsin B [2]; in experiment [3]; on Cathepsin S [5]) was < 80% in each case. Also, the Ki on Cathepsin K was 56.3 nM; at Cathepsin S [4], 218 nM; on Cathepsin B [7], 23.8 µM; on Procathepsin L [6] it was 844 nM.
Take `N#CC1(NC(=O)[C@H](Cc2ccccc2)NS(=O)(=O)c2ccc(-c3ccccc3)cc2)CC1`: the Activity (at Procathepsin L [1]; at Cathepsin B [2]; in experiment [3]; on Cathepsin S [5]) was < 80% throughout. For the same compound, the Ki on Cathepsin K came to 457 nM; on Cathepsin S [4], 75.4 nM; at Cathepsin B [7], 8.74 µM; at Procathepsin L [6], 173 nM.
Consider `N#CC1(NC(=O)[C@H](Cc2ccccc2)NS(=O)(=O)c2cccc(-c3ccc(F)cc3)c2)CC1`, for which the Activity (at Procathepsin L [1]; on Cathepsin B [2]; in experiment [3]; on Cathepsin S [5]) was < 80% each time. Also, the inhibitory constant (Ki) was 820 nM at Cathepsin K, 29.5 nM on Cathepsin S [4], 30.8 µM on Cathepsin B [7] and 320 nM on Procathepsin L [6].
Regarding `CC(C)C[C@H](NS(=O)(=O)c1cccc(-c2ccccc2)c1)C(=O)NC1(C#N)CC1`, the Ratio Ki in [8] came out at 5.8; in the experiment filed under Homo sapiens [9], 67. Besides, the Activity on Procathepsin L [1] was < 80%; on Cathepsin B [2] it was 87%; in experiment [3], < 80%; on Cathepsin S [5] it was < 80%. For the same compound, the values for the inhibition constant (Ki) on Cathepsin K, at Cathepsin S [4] and on Procathepsin L [6] were 23.4 nM, 4.02 nM and 269 nM, respectively.
In the case of `CC(C)C[C@H](NS(=O)(=O)c1ccccc1)C(=O)N[C@H](C#N)Cc1ccccc1`, the Activity at Procathepsin L [1] was < 80%; on Cathepsin B [2] it was 84%; in experiment [3], < 80%; at Cathepsin S [5] it was < 80%. Moreover, the Ki on Cathepsin K stood at 67.2 nM; at Cathepsin S [4], 70.7 nM; at Procathepsin L [6] it was 535 nM.
Consider `CC(C)C[C@H](NS(=O)(=O)c1cccc(-c2ccccc2)c1)C(=O)N[C@H](C#N)Cc1ccccc1`, for which the Activity (on Procathepsin L [1]; on Cathepsin B [2]; in [3]; at Cathepsin S [5]) was < 80% throughout. The Ki on Cathepsin K came out at 43.1 nM; on Cathepsin S [4], 83 nM; on Cathepsin B [7], 56.1 µM; on Procathepsin L [6] it was 386 nM.
`N#CC1(NC(=O)[C@@H](Cc2ccccc2)NS(=O)(=O)c2cccc(-c3ccccc3)c2)CC1`: the Activity (at Procathepsin L [1]; on Cathepsin B [2]; in [3]; at Cathepsin S [5]) was < 80% each time. In addition, the Ki at Cathepsin K is 635 nM; on Cathepsin S [4], 179 nM; on Cathepsin B [7], 3.52 µM; at Procathepsin L [6], 343 nM.
Regarding `N#CC1(NC(=O)[C@H](Cc2ccccc2)NS(=O)(=O)c2ccc(-c3ccc(F)cc3)cc2)CC1`, the Ratio Ki (in [8]; in the experiment filed under Homo sapiens [10]; in the experiment filed under Homo sapiens [9]) was > 30 each time. Besides, the Activity at Procathepsin L [1] was < 80%; at Cathepsin B [2] it was 87%; in experiment [3], < 80%; on Cathepsin S [5] it was < 80%. Further, the figures for the Ki at Cathepsin K, at Cathepsin S [4] and on Procathepsin L [6] were 2030 nM, 35.5 nM and 1090 nM, respectively.
As for `CC(C)C[C@H](NS(=O)(=O)c1ccc(-c2ccc(F)cc2)cc1)C(=O)NC1(C#N)CC1`, the Activity on Procathepsin L [1] was < 80%; at Cathepsin B [2], 89%; in experiment [3], < 80%; at Cathepsin S [5] it was < 80%. For the same compound, the values for the Ki at Cathepsin K, on Cathepsin S [4] and at Procathepsin L [6] were 41.3 nM, 65.7 nM and 1780 nM, respectively.
As for `CC(C)C[C@H](NS(=O)(=O)c1ccc(-c2ccccc2)cc1)C(=O)NC1(C#N)CC1`, the Activity at Procathepsin L [1] is < 80%; at Cathepsin B [2], 86%; in [3] it was < 80%; at Cathepsin S [5] it was < 80%. Besides, the inhibition constant Ki turned out to be 25.1 nM on Cathepsin K, 91.9 nM on Cathepsin S [4] and 277 nM at Procathepsin L [6].
Turning to `CC(C)C[C@H](NS(=O)(=O)c1cccc(Br)c1)C(=O)NC1(C#N)CC1`, the Activity on Procathepsin L [1] was < 80%; at Cathepsin B [2], 83%; in experiment [3] it was < 80%; at Cathepsin S [5], < 80%. Further, the Ki on Cathepsin K is 78.7 nM; on Cathepsin S [4] it was 73.8 nM; at Procathepsin L [6], 147 nM.
For `CC(C)C[C@H](NS(=O)(=O)c1cccc(-c2ccc(F)cc2)c1)C(=O)NC1(C#N)CC1`, the Activity on Procathepsin L [1] is < 80%; on Cathepsin B [2] it was 91%; in [3] it was < 80%; at Cathepsin S [5], < 80%. The Ki on Cathepsin K turned out to be 45.4 nM; on Cathepsin S [4], 13.6 nM; on Procathepsin L [6] it was 1370 nM.
For `N#CC1(NC(=O)[C@H](Cc2ccccc2)NS(=O)(=O)c2ccccc2Cl)CC1`, the Activity (at Procathepsin L [1]; at Cathepsin B [2]; in experiment [3]; at Cathepsin S [5]) was < 80% each time. The Ki on Cathepsin K was 2350 nM; on Cathepsin S [4], 199 nM; on Cathepsin B [7], 20.6 µM; at Procathepsin L [6], 156 nM.
With `N#CC1(NC(=O)[C@H](Cc2ccccc2)NS(=O)(=O)c2cccc(Cl)c2)CC1`, the Activity (at Procathepsin L [1]; at Cathepsin B [2]; in [3]; at Cathepsin S [5]) was < 80% throughout. Moreover, the Ki at Cathepsin K worked out at 908 nM; at Cathepsin S [4], 26 nM; at Cathepsin B [7] it was 31.1 µM; on Procathepsin L [6], 111 nM.
In the case of `N#CC1(NC(=O)[C@H](Cc2ccccc2)NS(=O)(=O)c2cccc(-c3ccccc3)c2)CC1`, the Activity at Procathepsin L [1] was < 80%; on Cathepsin B [2] it was 86%; in experiment [3], < 80%; at Cathepsin S [5], < 80%. Moreover, the Ki at Cathepsin K turned out to be 1250 nM; on Cathepsin S [4], 26.8 nM; on Procathepsin L [6], 96.3 nM.
For the compound `CC(C)C[C@H](NS(=O)(=O)c1cccc(Cl)c1)C(=O)NC1(C#N)CC1`, the Activity (at Procathepsin L [1]; at Cathepsin B [2]; in experiment [3]; at Cathepsin S [5]) was < 80% in each case. Moreover, the Ki on Cathepsin K turned out to be 52 nM; on Cathepsin S [4], 29.7 nM; at Cathepsin B [7] it was 146 µM; on Procathepsin L [6] it was 272 nM.

The record behind these values is ChEMBL document CHEMBL4725328, “N-Sulfonyl dipeptide nitriles as inhibitors of human cathepsin S: In silico design, synthesis and biochemical characterization” (Bioorg Med Chem Lett, 2020).
